These results are taken from ChEMBL document CHEMBL4354867, “Validation and Characterization of Five Distinct Novel Inhibitors of Human Cytomegalovirus” (J Med Chem, 2020).

This data set has as its system HFF. In words: Cytotoxicity against human HFF cells assessed as reduction in cell viability incubated for 72 hrs or 10 days by MTT assay. It counts as cell-based. Summed up:
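MTT assay on uninfected cells exposed to compound for 72 h or 8–10 days, matching the antiviral assay durations. MTT (5 mg/mL stock in PBS) added, then 2–3 h at 37 °C. Formazan absorbance read at 560 nm.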
A general note: Tetrazolium dyes change colour on reduction, which living cells bring about.

As to `Nc1nc(O)c2ncn(COC(CO)CO)c2n1` [GANCICLOVIR], the half-maximal cytotoxic concentration (CC50) (usually the concentration that lowers cell viability or growth by half) is greater than 200 µM.
